Active and inactive are the calls of the source. No cut-off for these calls is given here.
Tests used:
Platelet [1] = experiment: Inhibition of thrombin-induced rabbit platelet aggregation compound pre-incubated in rabbit liver microsomal suspension; assay type: functional, microsomes, Microsome; details: Oryctolagus cuniculus
Summary of the method: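 Each compound was first incubated in rabbit liver microsomal suspension, then tested in rabbit platelet aggregation induced by thrombin. IC50 is the concentration giving half-maximal inhibition of aggregation. Mean ± SD of six independent experiments.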

Rattus norvegicus = experiment: Antithrombotic activity in intragastrically dosed rat venous thrombosis model; assay type: functional; details: po
Summary of the method: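 Reyers rat venous thrombosis model with intragastric dosing over 0.1–20 mg/kg, and a vehicle-treated control group. Read-out is dry clot weight. Eight animals per group, mean ± SD. ED50 is taken from the dose–response curve of clot weight against log dose (μmol/kg).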

Platelet [2] = experiment: Inhibition of ADP-induced rabbit platelet aggregation compound pre-incubated in rabbit liver microsomal suspension; assay type: functional, microsomes, Microsome; details: Oryctolagus cuniculus
Summary of the method: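 Before the in vitro assay, prodrugs were incubated in rabbit liver microsomal suspension. Rabbit platelet aggregation was then induced with ADP. IC50 is the drug concentration giving half-maximal inhibition of aggregation. Mean ± SD from six independent experiments.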

Prothrombin = Prothrombin (Homo sapiens, UniProt P00734); experiment: Binding affinity to human thrombin

| SMILES | IC50 (Platelet [1]) | other results |
| --- | --- | --- |
| COC(=O)/C=C/c1ccc(OC(=O)CCN(C(=O)c2ccc3c(c2)nc(CNc2ccc(/C(N)=N\C(=O)OCc4ccccc4)cc2)n3C)c2ccccn2)c(OC)c1 | 0.687 µM |  |
| COC(=O)/C=C/c1ccc(OC(=O)CCN(C(=O)c2ccc3c(c2)nc(CNc2ccc(/C(N)=N\C(=O)OC)cc2)n3C)c2ccccn2)c(OC)c1 | 0.841 µM |  |
| CCCCCCOC(=O)/N=C(/N)c1ccc(NCc2nc3cc(C(=O)N(CCC(=O)Oc4ccc(/C=C/C(=O)OC)cc4OC)c4ccccn4)ccc3n2C)cc1 | 0.29 µM | ED50 (Rattus norvegicus): 3.7 µmol/kg; IC50 (Platelet [2]): 5800 µM |
| COC(=O)/C=C/c1ccc(OC(=O)CCN(C(=O)c2ccc3c(c2)nc(CNc2ccc(/C(N)=N\C(=O)OC(C)(C)C)cc2)n3C)c2ccccn2)c(OC)c1 | 0.607 µM |  |
| COC(=O)/C=C/c1ccc(OC(=O)CCN(C(=O)c2ccc3c(c2)nc(CNc2ccc(/C(N)=N\C(=O)OC(C)C)cc2)n3C)c2ccccn2)c(OC)c1 | 0.784 µM |  |
| COc1cc(/C=C/C(=O)O)ccc1O [FERULATE] |  | IC50 (Platelet [2]): 2700 µM |
| CCCCCCOC(=O)NC(=N)c1ccc(NCc2nc3cc(C(=O)N(CCC(=O)OCC)c4ccccn4)ccc3n2C)cc1 [DABIGATRAN ETEXILATE] | 0.337 µM | Ki (Prothrombin): 0.0045 µM; ED50 (Rattus norvegicus): 7.8 µmol/kg; inhibition (Platelet [2]; Microsome): inactive |
| CCCCCOC(=O)/N=C(/N)c1ccc(NCc2nc3cc(C(=O)N(CCC(=O)Oc4ccc(/C=C/C(=O)OC)cc4OC)c4ccccn4)ccc3n2C)cc1 | 0.206 µM |  |
| CCOC(=O)/N=C(/N)c1ccc(NCc2nc3cc(C(=O)N(CCC(=O)Oc4ccc(/C=C/C(=O)OC)cc4OC)c4ccccn4)ccc3n2C)cc1 | 0.453 µM |  |

From ChEMBL document CHEMBL2346620, “Design, synthesis and antithrombotic evaluation of novel dabigatran prodrugs containing methyl ferulate” (Bioorg Med Chem Lett, 2013)
